Results from ChEMBL document CHEMBL3774372, “Design, physico-chemical properties and biological evaluation of some new N-[(phenoxy)alkyl]- and N-{2-[2-(phenoxy)ethoxy]ethyl}aminoalkanols as anticonvulsant agents” (Bioorg Med Chem, 2016).
The source made the active and inactive calls.

Experiments:
Mus musculus [1] = experiment: Anticonvulsant activity in mouse assessed as protection against maximal electric shock-induced seizures at 10 mg/kg, ip measured after 0.5 hrs; type: functional, organism-based
Summary of the method: (§1)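 Mice dosed ip with suspension in 0.5% methylcellulose; maximal electroshock applied at the listed time after dosing. Protection = abolition of hindlimb tonic extension component of seizure; reported as animals protected/animals tested.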

Vibrio harveyi [2] = experiment: Mutagenicity in Vibrio harveyi BB7 assessed as number of colonies after 48 hrs (reference value: 13 to 14 no_unit); type: ADME, organism-based; details: in vivo
Summary of the method: (§2)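 Vibrio harveyi mutagenicity test: test compound was added to exponentially growing cultures (A600 = 0.1, 30 °C) and grown to OD600 0.3–0.4. Then 5 × 10^6 cells were plated on BOSS agar with neomycin (final 100 µg/mL) and incubated 48 h at 30 °C. Neomycin-resistant colonies were counted. Triplicate; controls were water, DMSO and NQNO 40 ng/mL.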

Vibrio harveyi [3] = experiment: Antimutagenic activity against Vibrio harveyi BB7M assessed as inhibition of NQNO-induced mutagenicity after 48 hrs; type: functional
Summary of the method: (§3)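 V. harveyi cultures grown exponentially to A600 0.1 at 30 °C, exposed to test compound for 15 min, then to NQNO, and grown on to A600 0.3–0.4. 5 × 10⁶ cells plated on BOSS agar with neomycin (100, final). Neomycin-resistant colonies counted after 48 h at 30 °C. Result given as % inhibition of NQNO mutagenicity; three independent repeats.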

Mus musculus [4] = experiment: Anticonvulsant activity in mouse assessed as protection against maximal electric shock-induced seizures at 3 mg/kg, ip measured after 4 hrs; type: functional, organism-based; summary of the method: as §1
Vibrio harveyi [5] = experiment: Mutagenicity in Vibrio harveyi BB7XM assessed as number of colonies after 48 hrs (reference value: 14 no_unit); type: ADME, organism-based; details: in vivo; summary of the method: as §2
Mus musculus [6] = experiment: Anticonvulsant activity in mouse assessed as protection against subcutaneous pentylenetetrazol-induced seizures at 30 mg/kg, ip measured after 4 hrs; type: functional, organism-based
Summary of the method: (§4)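 Mice dosed ip as 0.5% methylcellulose suspension; pentylenetetrazole 85 mg/kg in 0.9% NaCl injected subcutaneously into posterior midline, animals watched at least 30 min. Protection = no threshold seizure (single clonic spasm episode lasting ≥5 s); scored protected/tested.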

Mus musculus [7] = experiment: Anticonvulsant activity in mouse assessed as protection against maximal electric shock-induced seizures at 3 mg/kg, ip measured after 0.5 hrs; type: functional, organism-based; summary of the method: as §1
Vibrio harveyi [8] = experiment: Mutagenicity in Vibrio harveyi BB7X assessed as number of colonies after 48 hrs (reference value: 15 to 16 no_unit); type: ADME, organism-based; details: in vivo; summary of the method: as §2
Mus musculus [9] = experiment: Neurotoxicity in mouse at 300 mg/kg, ip after 0.5 hrs by rotarod test; type: toxicity, organism-based; details: in vivo
Summary of the method: (§5)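 Mice were dosed ip with compound suspended in 0.5% methylcellulose. Rotarod: a 1 in. knurled rod turning at 6 rpm. Neurotoxicity was scored as failure to stay on the rod for at least 1 min in each of three trials. Results are given as the number of animals affected out of the number tested.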

Mus musculus [10] = experiment: Anticonvulsant activity in mouse assessed as protection against maximal electric shock-induced seizures at 30 mg/kg, ip measured after 4 hrs; type: functional, organism-based; summary of the method: as §1
Mus musculus [11] = experiment: Neurotoxicity in mouse at 100 mg/kg, ip after 4 hrs by rotarod test; type: toxicity, organism-based; details: in vivo; summary of the method: as §5
Mus musculus [12] = experiment: Anticonvulsant activity in mouse assessed as protection against maximal electric shock-induced seizures at 10 mg/kg, ip measured after 4 hrs; type: functional, organism-based; summary of the method: as §1
Vibrio harveyi [13] = experiment: Mutagenicity in Vibrio harveyi BB7M assessed as number of colonies after 48 hrs (reference value: 13 to 14 no_unit); type: ADME, organism-based; details: in vivo; summary of the method: as §2
Vibrio harveyi [14] = experiment: Antimutagenic activity against Vibrio harveyi BB7 assessed as inhibition of NQNO-induced mutagenicity after 48 hrs; type: functional; summary of the method: as §3
Vibrio harveyi [15] = experiment: Antimutagenic activity against Vibrio harveyi BB7XM assessed as inhibition of NQNO-induced mutagenicity after 48 hrs; type: functional; summary of the method: as §3
Mus musculus [16] = experiment: Neurotoxicity in mouse at 10 mg/kg, ip after 4 hrs by rotarod test; type: toxicity, organism-based; details: in vivo
Mus musculus [17] = experiment: Anticonvulsant activity in mouse assessed as protection against maximal electric shock-induced seizures at 30 mg/kg, ip measured after 0.5 hrs; type: functional, organism-based; summary of the method: as §1
Mus musculus [18] = experiment: Anticonvulsant activity in mouse assessed as protection against subcutaneous pentylenetetrazol-induced seizures at 30 mg/kg, ip measured after 0.5 hrs; type: functional, organism-based; summary of the method: as §4
Mus musculus [19] = experiment: Neurotoxicity in mouse at 10 mg/kg, ip after 0.5 hrs by rotarod test; type: toxicity, organism-based; details: in vivo; summary of the method: as §5
Mus musculus [20] = experiment: Neurotoxicity in mouse at 30 mg/kg, ip after 0.5 hrs by rotarod test; type: toxicity, organism-based; details: in vivo; summary of the method: as §5
Mus musculus [21] = experiment: Anticonvulsant activity in mouse assessed as protection against maximal electric shock-induced seizures at 100 mg/kg, ip measured after 4 hrs; type: functional, organism-based; summary of the method: as §1
Mus musculus [22] = experiment: Neurotoxicity in mouse at 3 mg/kg, ip after 0.5 hrs by rotarod test; type: toxicity, organism-based; details: in vivo; summary of the method: as §5
Vibrio harveyi [23] = experiment: Antimutagenic activity against Vibrio harveyi BB7X assessed as inhibition of NQNO-induced mutagenicity after 48 hrs; type: functional; summary of the method: as §3
Mus musculus [24] = experiment: Neurotoxicity in mouse at 30 mg/kg, ip after 4 hrs by rotarod test; type: toxicity, organism-based; details: in vivo; summary of the method: as §5
Mus musculus [25] = experiment: Neurotoxicity in mouse at 3 mg/kg, ip after 4 hrs by rotarod test; type: toxicity, organism-based; details: in vivo

**Q.** `CC[C@H](CO)NCCOCCOc1c(C)cccc1C` was tested. Which Activity (Mus musculus [1]) did it give?
**A.** inactive

**Q.** What about the Activity (Vibrio harveyi [2]) of the same compound?
**A.** 20

**Q.** And the “inhibition (INH)” value (Vibrio harveyi [3])?
**A.** 55%

**Q.** What about the Activity (Mus musculus [4]) of the same compound?
**A.** inactive

**Q.** What about the Activity (Vibrio harveyi [5]) of the same compound?
**A.** 27

**Q.** And the Activity (Mus musculus [6])?
**A.** inactive

**Q.** What about the Activity (Mus musculus [7]) of the same compound?
**A.** inactive

**Q.** What about the Activity (Vibrio harveyi [8]) of the same compound?
**A.** 26

**Q.** What about the Activity (Mus musculus [9]) of the same compound?
**A.** Toxic

**Q.** And the Activity (Mus musculus [10])?
**A.** inactive

**Q.** What about the Activity (Mus musculus [11]) of the same compound?
**A.** Non-toxic

**Q.** What about the Activity (Mus musculus [12]) of the same compound?
**A.** inactive

**Q.** What about the Activity (Vibrio harveyi [13]) of the same compound?
**A.** 20

**Q.** What about the “inhibition (INH)” value (Vibrio harveyi [14]) of the same compound?
**A.** 81%

**Q.** What about the “inhibition (INH)” value (Vibrio harveyi [15]) of the same compound?
**A.** 30%

**Q.** What about the Activity (Mus musculus [16]) of the same compound?
**A.** Non-toxic

**Q.** And the Activity (Mus musculus [17])?
**A.** Active

**Q.** What about the Activity (Mus musculus [18]) of the same compound?
**A.** inactive

**Q.** And the Activity (Mus musculus [19])?
**A.** Non-toxic

**Q.** And the Activity (Mus musculus [20])?
**A.** Non-toxic

**Q.** And the Activity (Mus musculus [21])?
**A.** inactive

**Q.** And the Activity (Mus musculus [22])?
**A.** Non-toxic

**Q.** What about the “inhibition (INH)” value (Vibrio harveyi [23]) of the same compound?
**A.** 56%

**Q.** What about the Activity (Mus musculus [24]) of the same compound?
**A.** Non-toxic

**Q.** What about the Activity (Mus musculus [25]) of the same compound?
**A.** Non-toxic
